Results as given in ChEMBL document CHEMBL1124766, “Novel benzamides as selective and potent gastric prokinetic agents. 1. Synthesis and structure-activity relationships of N-[(2-morpholinyl)alkyl]benzamides” (1990).
Each block holds one molecule with its values, some of them ahead of it.

Columns and labels:
Rattus norvegicus [1] = assay: Evaluated for the effects on the gastric emptying rates of phenol red semisolid meal through the stomach in rats, at a dose of 2.0 mg/Kg administered perorally.; format: functional
How it was run: (§1)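 Mice or rats fasted 18 h. Compound suspended in 0.5% tragacanth given orally 60 min before a gavaged meal of 0.05% phenol red in 1.5% aqueous methylcellulose (0.2 mL/mouse, 1.5 mL/rat). Animals killed 15 min later; phenol red left in stomach measured (Scarpignato method). Emptying expressed as % enhancement over tragacanth-control mean; Duncan's multiple range test.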

Rattus norvegicus [2] = assay: Evaluated for the effects on the gastric emptying rates of resin pellets solid meal through the stomach in rats, at a dose of 5.0 mg/kg administered perorally; format: functional; conditions: route oral
How it was run: (§2)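 Rats fasted 18 h. Compound suspended in 0.5% tragacanth given orally 30 min before 40 resin pellets (Amberlite IRA-93, 1-mm) are delivered into the stomach by tube. Animals killed 1 h later and pellets remaining in the stomach counted (Jacoby method). Result given as % enhancement over tragacanth-control mean; Duncan's multiple range test.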

Rattus norvegicus [3] = assay: Evaluated for the effects on the gastric emptying rates of resin pellets solid meal through the stomach in rats, at a dose of 10 mg/kg administered perorally; format: functional; conditions: route oral; how it was run: as §2
Rattus norvegicus [4] = assay: Evaluated for the effects on the gastric emptying rates of phenol red semisolid meal through the stomach in rats, at a dose of 2.0 mg/kg administered perorally; format: functional; conditions: route oral; how it was run: as §1
Rattus norvegicus [5] = assay: Evaluated for the effects on the gastric emptying rates of phenol red semisolid meal through the stomach in rats, at a dose of 10.0 mg/kg administered perorally; format: functional; conditions: route oral; how it was run: as §1
Mus musculus [6] = assay: Evaluated for the effects on the gastric emptying rates of phenol red semisolid meal through the stomach in mouse, at a dose of 1 mg/kg administered perorally; format: functional; conditions: route oral; how it was run: as §1
Mus musculus [7] = assay: Evaluated for the effects on the gastric emptying rates of phenol red semisolid meal through the stomach in mouse, at a dose of 5 mg/kg administered perorally; format: functional; conditions: route oral; how it was run: as §1
Rattus norvegicus [8] = assay: Evaluated for the effects on the gastric emptying rates of phenol red semisolid meal through the stomach in rats, at a dose of 5.0 mg/kg administered perorally; format: functional; conditions: route oral; how it was run: as §1
Mus musculus [9] = assay: Evaluated for the effects on the gastric emptying rates of phenol red semisolid meal through the stomach in mouse, at a dose of 2 mg/kg administered perorally; format: functional; conditions: route oral; how it was run: as §1
[10] = target: D(2) dopamine receptor (Canis lupus familiaris) (UniProt Q9GJU1); conditions: 3.0 mg/kg
D(2) dopamine receptor (Canis lupus familiaris), sequence (Q9GJU1 whole entry): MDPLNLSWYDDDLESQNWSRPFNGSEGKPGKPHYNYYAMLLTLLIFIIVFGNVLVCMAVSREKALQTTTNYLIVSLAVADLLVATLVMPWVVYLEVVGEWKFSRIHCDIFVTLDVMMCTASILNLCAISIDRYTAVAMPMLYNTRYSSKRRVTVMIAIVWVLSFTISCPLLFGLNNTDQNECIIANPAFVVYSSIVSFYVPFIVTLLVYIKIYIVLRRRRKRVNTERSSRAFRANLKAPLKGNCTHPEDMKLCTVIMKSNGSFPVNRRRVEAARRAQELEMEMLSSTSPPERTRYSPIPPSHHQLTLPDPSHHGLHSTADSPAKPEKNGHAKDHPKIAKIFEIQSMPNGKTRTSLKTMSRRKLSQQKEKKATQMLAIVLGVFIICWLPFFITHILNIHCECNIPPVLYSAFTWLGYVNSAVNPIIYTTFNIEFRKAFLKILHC

[11] = tested on: dopamine D2 receptor (Canis familiaris); assay: Evaluated for the dopamine D2 receptor antagonistic activity (antagonism of apomorphine-induced emesis in dogs) at a dose of 3.0 mg/kg administered perorally; conditions: Canis lupus familiaris
Mus musculus [12] = assay: Evaluated for the effects on the gastric emptying rates of phenol red semisolid meal through the stomach in mouse, at a dose of 0.5 mg/kg administered perorally; format: functional; conditions: route oral; how it was run: as §1
[13] = target: D(2) dopamine receptor (Canis lupus familiaris) (UniProt Q9GJU1); assay: Evaluated for the dopamine D2 receptor antagonistic activity (antagonism of the apomorphine-induced emesis in dogs) at a dose of 3.0 mg/kg administered perorally (po).; format: functional, organism-based; set-up: dose 3 mg/kg
How it was run: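 Male beagle dogs (10-16 kg), groups of three to six, pretreated with test compound; 2 h later apomorphine hydrochloride 0.3 mg/kg s.c.; emetic episodes counted over 1 h. Modified Janssen method.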

Rattus norvegicus [14] = assay: Evaluated for the effects on the gastric emptying rates of phenol red semisolid meal through the stomach in rats, at a dose of 0.5 mg/kg administered perorally; format: functional; conditions: route oral; how it was run: as §1
Rattus norvegicus [15] = assay: Evaluated for the effects on the gastric emptying rates of resin pellets solid meal through the stomach in rats, at a dose of 2.0 mg/kg administered perorally; format: functional; conditions: route oral; how it was run: as §2
Mus musculus [16] = assay: Evaluated for the effects on the gastric emptying rates of phenol red semisolid meal through the stomach in mouse, at a dose of 2 mg/kg administered perorally (po); (p<0.01); format: functional; how it was run: as §1
Mus musculus [17] = assay: Evaluated for the effects on the gastric emptying rates of phenol red semisolid meal through the stomach in mouse, at a dose of 0.5 mg/Kg administered perorally; format: functional; how it was run: as §1
Rattus norvegicus [18] = assay: Evaluated for the effects on the gastric emptying rates of phenol red semisolid meal through the stomach in rats, at a dose of 10.0 mg/Kg administered perorally; format: functional; how it was run: as §1
Rattus norvegicus [19] = assay: Evaluated for the effects on the gastric emptying rates of resin pellets solid meal through the stomach in rats, at a dose of 5.0 mg/Kg administered perorally; format: functional; how it was run: as §2
Rattus norvegicus [20] = assay: Evaluated for the effects on the gastric emptying rates of resin pellets solid meal through the stomach in rats, at a dose of 10 mg/Kg administered perorally; format: functional; how it was run: as §2
Rattus norvegicus [21] = assay: Evaluated for the effects on the gastric emptying rates of phenol red semisolid meal through the stomach in rats, at a dose of 0.5 mg/Kg administered perorally; format: functional; how it was run: as §1
Mus musculus [22] = assay: Evaluated for the effects on the gastric emptying rates of phenol red semisolid meal through the stomach in mouse, at a dose of 2 mg/Kg administered perorally; format: functional; how it was run: as §1
Mus musculus [23] = assay: Evaluated for the effects on the gastric emptying rates of phenol red semisolid meal through the stomach in mouse, at a dose of 1 mg/Kg administered perorally; format: functional; how it was run: as §1
Rattus norvegicus [24] = assay: Evaluated for the effects on the gastric emptying rates of resin pellets solid meal through the stomach in rats, at a dose of 2.0 mg/Kg administered perorally; format: functional; how it was run: as §2
Mus musculus [25] = assay: Evaluated for the effects on the gastric emptying rates of phenol red semisolid meal through the stomach in mouse, at a dose of 5 mg/Kg administered perorally; format: functional; how it was run: as §1
Rattus norvegicus [26] = assay: Evaluated for the effects on the gastric emptying rates of phenol red semisolid meal through the stomach in rats, at a dose of 5.0 mg/Kg administered perorally; format: functional; how it was run: as §1

Compound: CN(C)c1c(Cl)cc(C(=O)NCC2CN(Cc3ccccc3)CCO2)c(O)c1Cl.O=C(O)C(=O)O (stereo not drawn)
GE (Rattus norvegicus [1]): 14%

Compound: O=C(NCC1CN(Cc2ccccc2)CCO1)c1c(F)c(F)c(F)c(F)c1F.O=C(O)C(=O)O (stereo not drawn)
GE (Rattus norvegicus [1]): 9%

Compound: COc1ccccc1C(=O)NCC1CN(Cc2ccccc2)CCO1.O=C(O)/C=C/C(=O)O (stereo not drawn)
GE (Rattus norvegicus [1]): 17%

Compound: COc1c(Cl)cc(Cl)c(OC)c1C(=O)NCC1CN(Cc2ccccc2)CCO1 (stereo not drawn)
GE (Rattus norvegicus [1]): 4%

Compound: O=C(NCC1CN(Cc2ccccc2)CCO1)c1ccc2c(c1)OCO2.O=C(O)/C=C/C(=O)O (stereo not drawn)
GE (Rattus norvegicus [1]): 34%

Compound: COc1cc(N)c(Cl)cc1C(=O)N(C)CC1CN(Cc2ccccc2)CCO1.O=C(O)/C=C/C(=O)O (stereo not drawn)
GE (Rattus norvegicus [1]): 15%

Compound: COc1cc(NC(C)=O)ccc1C(=O)NCC1CN(Cc2ccccc2)CCO1.O (stereo not drawn)
GE (Rattus norvegicus [1]): 24%

Compound: COc1ccc(S(N)(=O)=O)cc1C(=O)NCC1CN(Cc2ccccc2)CCO1 (stereo not drawn)
GE (Rattus norvegicus [1]): 24%

Compound: CCOc1cc(N)c(Cl)cc1C(=O)NCCCC1CN(Cc2ccccc2)CCO1 (stereo not drawn)
GE (Rattus norvegicus [1]): 18%

inhibition [10]: 100%
Compound: CCN(CC)CCNC(=O)c1cc(Cl)c(N)cc1OC [METOCLOPRAMIDE]
GE (Rattus norvegicus [2]): 23%
GE (Rattus norvegicus [3]): 43%
GE (Rattus norvegicus [4]): 21%
GE (Rattus norvegicus [5]): 31%
GE (Mus musculus [6]): -10%
GE (Mus musculus [7]): 28%
GE (Rattus norvegicus [8]): 26%
GE (Mus musculus [9]): 20%

Compound: CCOc1cc(N(C)C)c(Cl)cc1C(=O)NCC1CN(Cc2ccccc2)CCO1.O=C(O)C(=O)O (stereo not drawn)
GE (Rattus norvegicus [1]): 51%

Compound: COc1cc(N)ccc1C(=O)NCC1CN(Cc2ccccc2)CCO1 (stereo not drawn)
GE (Rattus norvegicus [1]): 11%

Compound: CN(C)c1cc(O)c(C(=O)NCC2CN(Cc3ccccc3)CCO2)cc1Cl.O=C(O)C(=O)O (stereo not drawn)
GE (Rattus norvegicus [1]): 27%

Compound: COc1cc(N)c(Cl)cc1C(=O)NCC1CN(Cc2ccccc2)CCO1 (stereo not drawn) [listing 1 of 2 here]
inhibition [11]: 4%

Compound: NS(=O)(=O)c1ccc(Cl)c(C(=O)NCC2CN(Cc3ccccc3)CCO2)c1 (stereo not drawn)
GE (Rattus norvegicus [1]): 18%

Compound: COc1cc(Cl)ccc1C(=O)NCC1CN(Cc2ccccc2)CCO1.Cl (stereo not drawn)
GE (Rattus norvegicus [1]): 23%

Compound: COc1cc(C(=O)NCC2CN(Cc3ccccc3)CCO2)cc(OC)c1OC.O=C(O)C(=O)O (stereo not drawn)
GE (Rattus norvegicus [1]): 11%

Compound: COc1cc(N(C)C)c(Cl)cc1C(=O)NCC1CN(Cc2ccccc2)CCO1.O=C(O)/C=C/C(=O)O (stereo not drawn)
GE (Rattus norvegicus [2]): 5%
GE (Mus musculus [12]): 7%
GE (Rattus norvegicus [4]): 52%
inhibition [13]: 0%
GE (Rattus norvegicus [5]): 49%
GE (Mus musculus [6]): 33%
GE (Mus musculus [7]): 43%
GE (Rattus norvegicus [14]): 27%
GE (Rattus norvegicus [8]): 47%
GE (Rattus norvegicus [15]): 15%
GE (Mus musculus [9]): 43%

Compound: COc1cc(N)c(Cl)cc1C(=O)OCC1CN(Cc2ccccc2)CCO1 (stereo not drawn)
GE (Rattus norvegicus [1]): 17%

Compound: CCSc1ccc(S(N)(=O)=O)cc1C(=O)NCC1CN(Cc2ccccc2)CCO1 (stereo not drawn)
GE (Rattus norvegicus [1]): 27%

Compound: COc1cc(N)c([N+](=O)[O-])cc1C(=O)NCC1CN(Cc2ccccc2)CCO1.O (stereo not drawn)
GE (Rattus norvegicus [1]): 14%

Compound: COc1cc(N)c(Cl)cc1C(=O)NCC1CN(Cc2ccccc2)CCO1.Cl (stereo not drawn)
GE (Rattus norvegicus [1]): 39%

Compound: CCOc1cc(N)c(Cl)cc1C(=O)NCC1CN(Cc2ccccc2)CCO1.O (stereo not drawn)
GE (Rattus norvegicus [2]): 76%
GE (Mus musculus [12]): 35%
GE (Rattus norvegicus [4]): 54%
GE (Mus musculus [16]): 52%
inhibition [13]: 5%
GE (Rattus norvegicus [5]): 49%
GE (Mus musculus [6]): 23%
GE (Mus musculus [7]): 38%
GE (Rattus norvegicus [14]): 34%
GE (Rattus norvegicus [8]): 56%
GE (Rattus norvegicus [15]): 58%

Compound: O=C(NCC1CN(Cc2ccccc2)CCO1)c1cccc2c1OCO2.O=C(O)/C=C/C(=O)O (stereo not drawn)
GE (Rattus norvegicus [1]): 30%

Compound: CCOc1ccc(S(N)(=O)=O)cc1C(=O)NCC1CN(Cc2ccccc2)CCO1 (stereo not drawn)
GE (Rattus norvegicus [1]): 19%

Compound: Nc1cc(O)c(C(=O)NCC2CN(Cc3ccccc3)CCO2)cc1Cl.O (stereo not drawn)
GE (Rattus norvegicus [1]): 36%

Compound: CC(=O)Nc1cc(O)c(C(=O)NCC2CN(Cc3ccccc3)CCO2)cc1Cl (stereo not drawn)
GE (Rattus norvegicus [1]): 11%

Compound: COc1cc(N)c(Cl)cc1C(=O)NCC1CN(Cc2ccccc2)CCO1 (stereo not drawn) [listing 2 of 2 here]
GE (Mus musculus [17]): 50%
GE (Rattus norvegicus [18]): 52%
GE (Rattus norvegicus [19]): 70%
GE (Rattus norvegicus [20]): 78%
GE (Rattus norvegicus [21]): 18%
GE (Mus musculus [22]): 46%
GE (Mus musculus [23]): 49%
GE (Rattus norvegicus [1]): 26%
GE (Rattus norvegicus [24]): 49%
GE (Mus musculus [25]): 68%
GE (Rattus norvegicus [26]): 35%

Compound: COc1cc(N)c(Cl)cc1C(=O)NCCCC1CN(Cc2ccccc2)CCO1.O=C(O)C(=O)O (stereo not drawn)
GE (Rattus norvegicus [1]): 23%

Compound: COc1cc(N)c(Cl)cc1C(=O)NC1CCN(CCCOc2ccc(F)cc2)CC1OC (stereo not drawn) [CISAPRIDE]
GE (Mus musculus [12]): 24%
GE (Rattus norvegicus [4]): 47%
GE (Rattus norvegicus [5]): 43%
GE (Mus musculus [6]): 29%
GE (Mus musculus [7]): 38%
GE (Rattus norvegicus [14]): 14%
GE (Rattus norvegicus [8]): 50%
GE (Mus musculus [9]): 36%

Compound: COc1cc(N)c(Cl)cc1C(=O)NCCC1CN(Cc2ccccc2)CCO1.O=C(O)/C=C/C(=O)O (stereo not drawn)
GE (Rattus norvegicus [1]): 35%

Compound: Nc1ccc(C(=O)NCC2CN(Cc3ccccc3)CCO2)cc1Cl.O=C(O)C(=O)O (stereo not drawn)
GE (Rattus norvegicus [1]): 30%

Compound: COc1ccc(Cl)cc1C(=O)NCC1CN(Cc2ccccc2)CCO1.Cl (stereo not drawn)
GE (Rattus norvegicus [1]): 19%

Compound: CCN(CC)c1cc(OC)c(C(=O)NCC2CN(Cc3ccccc3)CCO2)cc1Cl.O=C(O)C(=O)O (stereo not drawn)
GE (Rattus norvegicus [1]): 21%

Compound: CNc1cc(OC)c(C(=O)NCC2CN(Cc3ccccc3)CCO2)cc1Cl.O=C(O)/C=C/C(=O)O (stereo not drawn)
GE (Rattus norvegicus [1]): 14%

Compound: COc1cc(N)c(Br)cc1C(=O)NCC1CN(Cc2ccccc2)CCO1 (stereo not drawn)
GE (Rattus norvegicus [1]): 10%

Compound: CCOc1cc(N)c(Cl)cc1C(=O)NCCC1CN(Cc2ccccc2)CCO1 (stereo not drawn)
GE (Rattus norvegicus [1]): 45%

Compound: COc1cc(Cl)c(N)cc1C(=O)NCC1CN(Cc2ccccc2)CCO1 (stereo not drawn)
GE (Rattus norvegicus [1]): 10%
